# Results from ChEMBL document CHEMBL1135464, “3-Aryl-2-quinolone derivatives: synthesis and characterization of in vitro and in vivo antitumor effects with emphasis on a new therapeutical target connected with cell migration” (J Med Chem, 2002).
# pIC50: −log10 of the molar value.
# Columns and labels:
# A-427 [1] = assay: Cytotoxicity against A-427 nonsmall lung cell line using MTT colorimetric assay; format: functional, cell-based; conditions: Homo sapiens
# Outline: (§1)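 Human tumour lines from ATCC were grown at 37 °C in sealed dishes in MEM with 5% FCS. Cells were seeded at 40000 cells/mL in 96-well plates and left 24 h to plate. Each drug was then tested at six concentrations from 10^-5 to 10^-9 M. Growth was read by colorimetric MTT assay.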
# A549 [2] = assay: Cytotoxicity against A549 nonsmall lung cell line using MTT colorimetric assay; format: functional, cell-based; conditions: Homo sapiens; outline: as §1
# [3] = Evaluated in vivo for maximum tolerated dose and found to be nontoxic; format: ADME, organism-based
# MCF7 [4] = assay: Cytotoxicity against Breast cancer cell line MCF-7 using MTT colorimetric assay; format: functional, cell-based; conditions: Homo sapiens; outline: as §1
# T47D [5] = assay: Cytotoxicity against Breast cancer cell line T-47D using MTT colorimetric assay; format: functional, cell-based; conditions: Homo sapiens; outline: as §1
# T-24 [6] = assay: Cytotoxicity against T24 bladder cell lines using MTT colorimetric assay; format: functional, cell-based; conditions: Homo sapiens; outline: as §1
# U373 MG [7] = assay: Cytotoxicity against U-373 MG glioblastomas using MTT colorimetric assay; format: functional, cell-based, U-373MG ATCC; conditions: Homo sapiens; outline: as §1
# A 172 [8] = assay: Cytotoxicity against A-172 glioblastomas using MTT colorimetric assay; format: functional, cell-based; conditions: Homo sapiens; outline: as §1
# J82 [9] = assay: Cytotoxicity against J82 bladder cell lines using MTT colorimetric assay; format: functional, cell-based; conditions: Homo sapiens; outline: as §1
# U-87 MG [10] = assay: Cytotoxicity against U-87 MG glioblastomas using MTT colorimetric assay; format: functional, cell-based, U-87MG ATCC; conditions: Homo sapiens; outline: as §1
# LoVo [11] = assay: Cytotoxicity measured on LoVo colon cell line using MTT colorimetric assay; format: functional, cell-based; conditions: Homo sapiens; outline: as §1
# HCT-15 [12] = assay: Cytotoxicity against HCT-15 colon cell line using MTT colorimetric assay at 1x 10 E-5; format: functional, cell-based; conditions: Homo sapiens; outline: as §1
# PC-3 [13] = assay: Cytotoxicity against prostate cell line PC-3 using MTT colorimetric assay; format: functional, cell-based; conditions: Homo sapiens; outline: as §1
# LoVo [14] = assay: Cytotoxicity against LoVo colon cell line using MTT colorimetric assay; NE is no effect at 1x 10 E-5; format: functional, cell-based, Homo sapiens; outline: as §1
# J82 [15] = assay: Cytotoxicity against J82 bladder cell lines using MTT colorimetric assay; NE is no effect at 1x 10 E-5; format: functional, cell-based, Homo sapiens; outline: as §1
# PC-3 [16] = assay: Cytotoxicity against prostate cell line PC-3 using MTT colorimetric assay; NE is no effect at 1x 10 E-5; format: functional, cell-based, Homo sapiens; outline: as §1
# T47D [17] = assay: Cytotoxicity against Breast cancer cell line T-47D using MTT colorimetric assay at 1x 10 E-5; NE is no effect at 1x 10 E-5; format: functional, cell-based, Homo sapiens; outline: as §1
# U373 MG [18] = assay: Cytotoxicity against U-373 MG glioblastomas using MTT colorimetric assay; NE is no effect at 1x 10 E-5; format: functional, cell-based, Homo sapiens; conditions: u-373mg atcc; outline: as §1
# A-427 [19] = assay: Cytotoxicity against A-427 nonsmall lung cell line using MTT colorimetric assay; NE is no effect at 1x 10 E-5; format: functional, cell-based, Homo sapiens; outline: as §1
# T-24 [20] = assay: Cytotoxicity against T24 bladder cell lines using MTT colorimetric assay; NE is no effect at 1x 10 E-5; format: functional, cell-based, Homo sapiens; outline: as §1
# U-87 MG [21] = assay: Cytotoxicity against U-87 MG glioblastomas using MTT colorimetric assay; NE is no effect at 1x 10 E-5; format: functional, cell-based, Homo sapiens; conditions: u-87mg atcc; outline: as §1
# A549 [22] = assay: Cytotoxicity against A549 nonsmall lung cell line using MTT colorimetric assay; NE is no effect at 1x 10 E-5; format: functional, cell-based, Homo sapiens; outline: as §1
# MCF7 [23] = assay: Cytotoxicity against Breast cancer cell line MCF-7 using MTT colorimetric assay; NE is no effect at 1x 10 E-5; format: functional, cell-based, Homo sapiens; outline: as §1
# A 172 [24] = assay: Cytotoxicity against A-172 glioblastomas using MTT colorimetric assay; NE is no effect at 1x 10 E-5; format: functional, cell-based, Homo sapiens; outline: as §1
# HCT-15 [25] = assay: Cytotoxicity against HCT-15 colon cell line using MTT colorimetric assay a; NE is no effect at 1x 10 E-5; format: functional, cell-based, Homo sapiens; outline: as §1
# Mus musculus [26] = assay: Evaluated in vivo for maximum tolerated dose (MTD16) using MXT mouse mammary adenocarcinoma model; format: functional
# Outline: (§2)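 MXT-HS hormone-sensitive mammary adenocarcinoma maintained by monthly s.c. transplantation in 6-week-old female B6D2F1 mice. Doses are set as fractions of the MTD. Drugs given i.p.; ETO and DOX 9 times, the quinolone 20 times. Nine mice per group. Tumor area (mm2) is the product of the two largest perpendicular caliper diameters, measured weekly. Mean ± SEM; Mann-Whitney test.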
# Mus musculus [27] = assay: Evaluated in vivo for maximum tolerated dose (MTD/4) using MXT mouse mammary adenocarcinoma model; format: functional; outline: as §2
# Mus musculus [28] = assay: Evaluated in vivo for maximum tolerated dose (MTD/2) using MXT mouse mammary adenocarcinoma model; format: functional; outline: as §2
# Mus musculus [29] = assay: Evaluated in vivo for maximum tolerated dose (MTD/8) using MXT mouse mammary adenocarcinoma model; format: functional; outline: as §2
# T47D [30] = assay: Cytotoxicity against Breast cancer cell line T-47D using MTT colorimetric assay at 1x 10 E-5; format: functional, cell-based; conditions: Homo sapiens; outline: as §1
# HCT-15 [31] = assay: Cytotoxicity against HCT-15 colon cell line using MTT colorimetric assay; format: functional, cell-based; conditions: Homo sapiens; outline: as §1
# Mus musculus [32] = assay: Evaluated in vivo for maximum tolerated dose (MTD/4) using MXT mouse mammary adenocarcinoma model
# Mus musculus [33] = assay: Evaluated in vivo for maximum tolerated dose (MTD/8) using MXT mouse mammary adenocarcinoma model
# Mus musculus [34] = assay: Evaluated in vivo for maximum tolerated dose (MTD/2) using MXT mouse mammary adenocarcinoma model ( highly toxic)
# Mus musculus [35] = assay: Evaluated in vivo for maximum tolerated dose (MTD/16) using MXT mouse mammary adenocarcinoma model ( ineffective); format: ADME, organism-based; outline: as §2
structure (smiles),measurement,setting,value
COC(=O)CCn1c(=O)c(-c2ccc(OC)cc2)cc2c(OC)cc(OC)cc21,pIC50,A-427 [1],< 5.00
same,pIC50,A549 [2],< 5.00
same,MTD,[3],160 mg/kg
same,pIC50,MCF7 [4],< 5.00
same,pIC50,T47D [5],< 5.00
same,pIC50,T-24 [6],< 5.00
same,pIC50,U373 MG [7],< 5.00
same,pIC50,A 172 [8],< 5.00
same,pIC50,J82 [9],< 5.00
same,pIC50,U-87 MG [10],< 5.00
same,pIC50,LoVo [11],< 5.00
same,pIC50,HCT-15 [12],< 5.00
same,pIC50,PC-3 [13],< 5.00
COc1ccc(-c2cc3c(OC)cc(OC)cc3n(CCC(=O)O)c2=O)cc1,IC50,LoVo [14],No effect
same,IC50,J82 [15],No effect
same,IC50,PC-3 [16],No effect
same,IC50,T47D [17],No effect
same,IC50,U373 MG [18],No effect
same,IC50,A-427 [19],No effect
same,IC50,T-24 [20],No effect
same,IC50,U-87 MG [21],No effect
same,MTD,[3],160 mg/kg
same,IC50,A549 [22],No effect
same,IC50,MCF7 [23],No effect
same,IC50,A 172 [24],No effect
same,IC50,HCT-15 [25],No effect
COc1cccc2c1C(=O)c1c(O)c3c(c(O)c1C2=O)C[C@@](O)(C(=O)CO)C[C@@H]3O[C@H]1C[C@H](N)[C@H](O)[C@H](C)O1 [DOXORUBICIN],MTD/16,Mus musculus [26],0.63 mg/kg
same,MTD/4,Mus musculus [27],2.5 mg/kg
same,MTD/2,Mus musculus [28],5 mg/kg
same,MTD/8,Mus musculus [29],1.25 mg/kg
COc1ccc(-c2cc3c(OC)ccc(OC)c3nc2O)cc1,pIC50,A-427 [1],< 5.00
same,pIC50,A549 [2],< 5.00
same,MTD,[3],160 mg/kg
same,pIC50,MCF7 [4],< 5.00
same,pIC50,T-24 [6],< 5.00
same,pIC50,U373 MG [7],< 5.00
same,pIC50,A 172 [8],< 5.00
same,pIC50,J82 [9],< 5.00
same,pIC50,U-87 MG [10],< 5.00
same,pIC50,LoVo [11],< 5.00
same,pIC50,T47D [30],< 5.00
same,pIC50,HCT-15 [31],< 5.00
same,pIC50,PC-3 [13],< 5.00
COc1cc([C@@H]2c3cc4c(cc3[C@@H](O[C@@H]3O[C@@H]5CO[C@@H](C)O[C@H]5[C@H](O)[C@H]3O)[C@H]3COC(=O)[C@H]23)OCO4)cc(OC)c1O [ETOPOSIDE],MTD/4,Mus musculus [32],20 mg/kg
same,MTD/8,Mus musculus [33],10 mg/kg
same,MTD/2,Mus musculus [34],40 mg/kg
same,MTD/16,Mus musculus [35],5 mg/kg
